From ChEMBL document CHEMBL2086260, “Cytotoxic prenylated acetophenone dimers from Acronychia pedunculata” (J Nat Prod, 2012)

Legend:
A2058 = assay: Cytotoxicity against human A2058 cells after 48 hrs by […]; type: functional, cell-based; conditions: for IC50: A2058, 48 h
Procedure, shortened: (§1)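 Cells from ATCC, grown in RPMI 1640 with 10% heat-inactivated FBS and 1% penicillin/streptomycin. Seeded at 5000 cells/well and incubated overnight, then exposed to graded compound concentrations or DMSO vehicle for 48 h. Viability was read by MTS reagent absorbance at 490 nm and normalized to vehicle. Each experiment was run in triplicate or quadruplicate; values are means ± SD.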

DU-145 = assay: Cytotoxicity against human DU145 cells after 48 hrs by […]; type: functional, cell-based; conditions: for IC50: DU-145, 48 h; procedure, shortened: as §1
NHDF = assay: Cytotoxicity against human NHDF cells after 48 hrs by […]; type: cell-based; conditions: for IC50: Homo sapiens, NHDF; for inhibition (INH): human, nhdf
Procedure, shortened: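 Normal human dermal fibroblasts were grown in DMEM with 10% FBS. Seeded at 5000 cells/well and incubated overnight, then exposed to compounds or DMSO vehicle for 48 h. Viability was read by MTS absorbance at 490 nm and normalized to vehicle. Each experiment was run in triplicate or quadruplicate.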

Q: For `COc1c(CC=C(C)C)c(O)c(C(CC(C)C)c2c(O)c(C(C)=O)c(O)c3c2OC(C(C)(C)O)C3)c(O)c1C(C)=O` (stereo not given) [ACROFOLIONE A], which inhibition (A2058) is on record?
A: The inhibition was “Dose-dependent effect”.

Q: What about the IC50 (A2058) of the same molecule?
A: The IC50 was 4.2 µM.

Q: And the inhibition (DU-145)?
A: The inhibition was “Dose-dependent effect”.

Q: What about the IC50 (DU-145) of the same molecule?
A: The IC50 was over 5 µM.

Q: What about the IC50 (NHDF) of the same molecule?
A: The IC50 was over 5 µM.

Q: And the “inhibition (INH)” value (NHDF)?
A: Its value is “Dose-dependent effect”.

Q: With `C=C(C)C(O)Cc1c(O)c(C(C)=O)c(O)c(C(CC(C)C)c2c(O)c(CC=C(C)C)c(OC)c(C(C)=O)c2O)c1O` (stereo not given) [ACROVESTENOL] as the molecule, how does the inhibition (A2058) read?
A: The inhibition was “Dose-dependent effect”.

Q: What about the IC50 (A2058) of the same molecule?
A: The IC50 was 2.8 µM.

Q: And the inhibition (DU-145)?
A: Its inhibition is “Dose-dependent effect”.

Q: What about the IC50 (DU-145) of the same molecule?
A: The IC50 was 2.7 µM.

Q: What about the IC50 (NHDF) of the same molecule?
A: Its IC50 is over 5 µM.

Q: And the “inhibition (INH)” value (NHDF)?
A: Its value is “Dose-dependent effect”.

Q: Which results are given for `COc1c(CC=C(C)C)c(O)c([C@H](CC(C)C)c2c(O)c(CC=C(C)C)c(O)c(C(C)=O)c2O)c(O)c1C(C)=O` [ACROVESTONE]?
A: inhibition (A2058): Dose-dependent effect; IC50 (A2058): 0.38 µM; inhibition (DU-145): Dose-dependent effect; IC50 (DU-145): 0.93 µM; IC50 (NHDF): > 5 µM; inhibition (INH) (NHDF): Dose-dependent effect

Q: Which results are given for `CNC(=O)c1cc(Oc2ccc(NC(=O)Nc3ccc(Cl)c(C(F)(F)F)c3)cc2)ccn1` [SORAFENIB]?
A: IC50 (A2058): 3.8 µM; IC50 (DU-145): 5.1 µM
